Peptide text beside a SMILES is read from it.

What all share (type): physicochemical
A short description of data set [1]: Turbidity measurement of temperature-dependent coacervation. In short, it runs like this: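 Peptides were dissolved in pure water at various concentrations. Turbidity at 400 nm was followed while the temperature was raised or lowered at 0.5 °C/min starting from 5 °C. Each concentration was run at least three times. Tt was taken as the temperature at which turbidity reached half its maximum.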

Data set [2] can be described thus: Logarithmic fit of Tt against molar peptide concentration. As to conditions: pure water. In short, it runs like this:
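Tt for each peptide was obtained by turbidity at 400 nm in pure water at several concentrations, measured at least three times per concentration. Tt was plotted against the logarithm of molar peptide concentration and fitted as a logarithmic function. C37 was obtained by logarithmic extrapolation to Tt = 37 °C. The concentration needed at 50 °C was computed from formula (1).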

The nature of data set [3]: Scanning electron microscopy of aggregates. The note with it: 0.10 mg/mL aqueous solution incubated at 50 °C for 3 h (Figure S6). In outline:
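Peptide in water at 0.1 mg/mL was incubated at 50 °C for 3 h, dropped on a cover glass and air-dried at 50 °C. The residue was rinsed gently three times with distilled water and air-dried again. Samples were platinum sputter-coated (5 nm) and imaged at 5.00 kV at 500× and 2000× magnification.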

For `CC(C)[C@H](NC(=O)CNC(=O)[C@@H]1CCCN1C(=O)[C@H](Cc1ccccc1)NC(=O)CNC(=O)[C@@H](NC(=O)CNC(=O)[C@@H]1CCCN1C(=O)[C@H](Cc1ccccc1)NC(=O)CNC(=O)[C@@H](NC(=O)CNC(=O)[C@@H]1CCCN1C(=O)[C@@H](N)Cc1ccccc1)C(C)C)C(C)C)C(=O)NCC(N)=O` [F3, H-(FPGVG)3-NH2] (H-FPGVGFPGVGFPGVG-NH2), the “coacervation (turbidity change on heating)” value in data set [1] (peptide 20–50 mg/mL in pure water, turbidity at 400 nm (Figure S2)) is reported as “no coacervation”.
Take `CC(C)[C@H](NC(=O)CNC(=O)[C@@H]1CCCN1C(=O)[C@H](Cc1ccccc1)NC(=O)CNC(=O)[C@@H](NC(=O)CNC(=O)[C@@H]1CCCN1C(=O)[C@H](Cc1ccccc1)NC(=O)CNC(=O)[C@@H](NC(=O)CNC(=O)[C@@H]1CCCN1C(=O)[C@H](Cc1ccccc1)NC(=O)CNC(=O)[C@@H](NC(=O)CNC(=O)[C@@H]1CCCN1C(=O)[C@H](Cc1ccccc1)NC(=O)CNC(=O)[C@@H](NC(=O)CNC(=O)[C@@H]1CCCN1C(=O)[C@@H](N)Cc1ccccc1)C(C)C)C(C)C)C(C)C)C(C)C)C(=O)NCC(N)=O` [F5, H-(FPGVG)5-NH2] (H-FPGVGFPGVGFPGVGFPGVGFPGVG-NH2): the “peptide concentration at which coacervation is exhibited / required” value in data set [1] (pure water, turbidity at 400 nm, 0.5 °C/min from 5 °C) is recorded as “at least 20 mg/mL”. In addition, the “concentration required to show coacervation at 50 °C” value in data set [2] (calculated with formula (1)) is given as “at least 8.09 mM”. In data set [2] (logarithmic extrapolation of the Tt vs peptide concentration graph), the “C37 (peptide concentration to attain Tt at 37 °C)” value is 11.7 mM. The “morphology by SEM” value in data set [3] was “spherical structures were not formed”.

The record behind these values is article PMC7931394 (ACS Omega, 2021).
